# Biological target: T1, CYP2B6 (Homo sapiens, UniProt P20813)
# T1 sequence (P20813 1-491): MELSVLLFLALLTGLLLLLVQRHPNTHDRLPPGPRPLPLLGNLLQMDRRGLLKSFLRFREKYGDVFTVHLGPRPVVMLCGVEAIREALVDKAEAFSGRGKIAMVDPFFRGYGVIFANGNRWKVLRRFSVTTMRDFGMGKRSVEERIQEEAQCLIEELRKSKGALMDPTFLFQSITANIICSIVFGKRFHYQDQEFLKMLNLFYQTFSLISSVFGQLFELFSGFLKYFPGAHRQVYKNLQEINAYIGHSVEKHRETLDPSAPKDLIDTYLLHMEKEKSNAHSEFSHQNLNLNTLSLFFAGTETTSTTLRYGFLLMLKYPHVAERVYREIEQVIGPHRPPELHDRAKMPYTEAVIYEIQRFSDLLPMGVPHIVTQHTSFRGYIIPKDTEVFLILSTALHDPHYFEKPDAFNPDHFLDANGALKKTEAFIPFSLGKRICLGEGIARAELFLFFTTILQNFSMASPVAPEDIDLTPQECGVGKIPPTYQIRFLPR
# Test: Product formation kinetic analysis
# Assay type: in vitro ADME
# Conditions: cDNA-expressed CYP2B6
# Outline: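 cDNA-expressed CYP2B6 (5–20 nM) in 100 mM potassium phosphate pH 7.4 at 37 °C. Eight substrate concentrations, 0.5–100 μM (0.5–30 μM for one poorly soluble analogue); parent drug run the same way. NADPH regenerating system, 5–20 min, with linearity in enzyme and time set by pilot runs. Ice-cold acetonitrile stop. Product measured by SRM uHPLC-MS/MS or UV, without authentic standards. KM from a substrate-inhibition fit; fold change is analogue KM divided by the parent's 8-hydroxylation KM.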
row,Km [µM],Structure (SMILES)
1,3.6 ± 1.7,"O=C1Nc2ccc(Cl)cc2[C@@](C#CC2CC2)(C(F)(F)F)O1 [EFV, (4S)-6-Chloro-4-(2-cyclopropylethynyl)-1,4-dihydro-4-(trifluoromethyl)-2H-3,1-benzoxazin-2-one, reference compound]"
2,~1,"CC1Nc2ccc(Cl)cc2C(C#CC2CC2)(C(F)(F)F)O1 (stereo not drawn) [analogue 1, 6-Chloro-4-(2-cyclopropylethynyl)-1,4-dihydro-2-methyl-4-(trifluoromethyl)-2H-3,1-benzoxazine]"
3,14 ± 6.4,"O=C1CC(C#CC2CC2)(C(F)(F)F)c2cc(Cl)ccc2N1 (stereo not drawn) [analogue 4, 6-Chloro-4-(cyclopropylethynyl)-3,4-dihydro-4-(trifluoromethyl)-2(1H)-quinolinone]"

# Biological target: T2, rat CYP2B1 (Rattus norvegicus, UniProt P00176)
# T2 sequence (P00176 1-491): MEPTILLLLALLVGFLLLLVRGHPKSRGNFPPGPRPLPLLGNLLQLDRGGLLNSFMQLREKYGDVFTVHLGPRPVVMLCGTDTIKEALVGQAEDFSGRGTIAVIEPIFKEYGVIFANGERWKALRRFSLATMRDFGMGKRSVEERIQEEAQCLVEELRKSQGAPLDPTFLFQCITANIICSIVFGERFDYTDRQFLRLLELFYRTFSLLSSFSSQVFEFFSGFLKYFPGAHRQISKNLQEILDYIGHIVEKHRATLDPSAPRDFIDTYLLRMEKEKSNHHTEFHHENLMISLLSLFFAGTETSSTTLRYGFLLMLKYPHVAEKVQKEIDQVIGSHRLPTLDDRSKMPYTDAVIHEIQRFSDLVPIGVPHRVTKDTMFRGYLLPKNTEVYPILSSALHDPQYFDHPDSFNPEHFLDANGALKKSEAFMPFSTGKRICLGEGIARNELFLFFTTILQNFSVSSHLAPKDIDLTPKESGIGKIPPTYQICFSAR
# Test: Comparison of metabolite formation by cDNA-expressed CYP2B1 and CYP2B6
# Assay type: in vitro ADME
# Conditions: 10 nM cDNA-expressed CYP2B1, 10 μM substrate, 30 min
# Outline: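 cDNA-expressed rat CYP2B1 or human CYP2B6 systems, both with cytochrome b5 (CYP:reductase:b5 molar ratio 1:1:2 for 2B1, 1:10:2 for 2B6), 10 nM, run side by side with 10 μM substrate in 100 mM potassium phosphate pH 7.4. 5 min preincubation at 37 °C, then NADPH regenerating system for 30 min at 37 °C. Acetonitrile stop, then uHPLC-MS or uHPLC-UV (220 nm). CYP2B1 peak height normalised to mean CYP2B6 peak height (100%). Three independent experiments, mean ± SEM.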
row,Metabolite formation by CYP2B1 (in words),Structure (SMILES)
1,did not form metabolites,"COc1ccc(C(=O)Nc2ccc(Cl)cc2C(O)(C#CC2CC2)C(F)(F)F)cc1 (racemic) [methoxybenzamide analogue, rac N-[4-Chloro-2-[3-cyclopropyl-1-hydroxy-1-(trifluoromethyl)-2-propynyl]phenyl]-4-methoxybenzamide]"
2,M4 and M5 formation,"CCCC#CC1(C(F)(F)F)OC(=O)Nc2ccc(Cl)cc21 (racemic) [pentynyl analogue, rac 6-Chloro-1,4-dihydro-4-(1-pentynyl)-4-(trifluoromethyl)-2H-3,1-benzoxazin-2-one]"
3,displayed activity,Nc1ccc(Cl)cc1[C@](O)(C#CC1CC1)C(F)(F)F [(R)-5-Chloro-α-(cyclopropylethynyl)-2-amino-α-(trifluoromethyl)benzenemethanol]
4,displayed activity,Nc1ccc(Cl)cc1[C@@](O)(C#CC1CC1)C(F)(F)F [(S)-5-Chloro-α-(cyclopropylethynyl)-2-amino-α-(trifluoromethyl)benzenemethanol]
5,M2 formation,"O=C1Nc2ccc(Cl)cc2[C@@](/C=C/C2CC2)(C(F)(F)F)O1 [E-dihydroefavirenz, (E)-Dihydroefavirenz]"

# Same assay, conditions: 10 nM enzyme, 10 μM substrate, 30 min; CYP2B6 peak height set at 100%
row,Metabolite formed by CYP2B1 as percent of metabolite formed by CYP2B6 [%],Structure (SMILES)
1,~48,"O=C1Nc2c(O)cc(Cl)cc2[C@@](C#CC2CC2)(C(F)(F)F)O1 [8-OH EFV, 8-hydroxyefavirenz]"

# Source: PMC5155582 (ChemMedChem, 2016)
